Experimental data collected from several papers.
Each line is one published result; the experiments were not run side by side.
Target: MAP kinase-interacting serine/threonine-protein kinase 2 (MKNK2, Homo sapiens, UniProt Q9HBH9)

| SMILES | test | setting | quantity | result |
| --- | --- | --- | --- | --- |
| CC(=O)C1=C(C)N(c2cccc(C(F)(F)F)c2)C(=O)N[C@@H]1c1ccc(C#N)nc1 | cell-free assay, competition with immobilised ligand | 1 µM | remaining binding | 84.8% |
| Cc1sc(C(=O)NC2COC2)cc1-n1cc(NC(=O)Nc2c(F)cccc2Cl)cn1 | enzyme activity, inhibitor | 10 µM | remaining activity | 83.4% |
| COc1cc2c(Nc3ccc(Br)cc3F)ncnc2cc1OCC1CCN(C)CC1 | cell-free assay | 0.5 µM | remaining signal | 86.9% |
| C[C@@H]1CN(c2cc(-c3nn(C)c4ccc(OC5(C)CC5)cc34)ncn2)C[C@H](C)O1 | cell-free assay, competition with immobilised ligand | 1 µM | remaining binding | 67% |
| Nc1nc(Nc2ccccc2)sc1C(=O)c1c(F)cccc1F | enzyme activity, inhibitor | 10 µM | remaining activity | 99% |
| CC(C)(C)c1nc2c(s1)c1nc(N)ncc1c1ccc(NS(=O)(=O)c3c(F)cccc3F)c(F)c12 | enzyme activity, inhibitor, radiometric | 1 µM | remaining activity | 98% |
| Cc1c[nH]c2nccc(Oc3c(F)cc(Nc4cc(Cl)nc(N)n4)cc3F)c12 | cell-free assay, competition with immobilised ligand | 0.1 µM | remaining binding | 90% |
| COc1cc(Nc2cnc(C#N)c(O[C@H](C)CN(C)C)n2)ncc1-c1cnn(C)c1 | enzyme activity, inhibitor, radiometric | 1 µM | remaining activity | 98% |
| CNC(=O)c1cc(Oc2ccc(NC(=O)Nc3ccc(Cl)c(C(F)(F)F)c3)cc2)ccn1 | enzyme activity, inhibitor | 0.3 µM | inhibition | 61% |
| CC(=O)N1CCC(c2ccc(C(=O)NC3=NCCN3)cc2C(F)(F)F)CC1 | cell-free assay, competition with immobilised ligand | 1 µM | remaining binding | 100% |
| N#CCCc1ccc2c(c1)-c1[nH]c3ccc([N+](=O)[O-])cc3c1CC(=O)N2 | cell-free assay | 0.5 µM | remaining signal | 87.7% |
| CSc1cccnc1N1CCN(Cc2nc3ccccc3[nH]2)CC1 | cell-free assay, competition with immobilised ligand | 1 µM | remaining binding | 75% |
| O=C1Nc2ccc(Cl)cc2C1=Cc1cc(Cl)c(O)c(Cl)c1 | cell-free assay | 0.5 µM | remaining signal | 88.7% |
| CC/C(=N\NC(=O)NCc1cccc(O)c1)c1ccc(O)c(C)c1O | enzyme activity, inhibitor | 0.1 µM | inhibition | -2.9% |
| CC(C)(O)c1cncc(-c2nc3ccc(F)cc3n2C2CC2)c1 | cell-free assay, competition with immobilised ligand | 1 µM | remaining binding | 100% |
| Cc1ccc(Nc2nccc(N(C)c3ccc4c(C)n(C)nc4c3)n2)cc1S(N)(=O)=O | enzyme activity, inhibitor | 10 µM | inhibition | 9% |
| CC(C)c1ccc(NC(=O)c2cccs2)c(-c2nc3ccccc3[nH]c2=O)c1 | enzyme activity, inhibitor | 1 µM | activity vs control | 97% |
| CC(=O)C1=C(O)C=C2Oc3c(C(N)=O)c(O)cc(O)c3[C@]2(C)C1=O | enzyme activity, inhibitor, radiometric | 10 µM | activity vs control | 0% |
| Cn1c(=O)n(-c2ccc(C(C)(C)C#N)cc2)c2c3cc(-c4cnc5ccccc5c4)ccc3ncc21 | enzyme activity, inhibitor | 10 µM | remaining activity | 94% |
| Nc1ncnc2occ(-c3ccc(NC(=O)Nc4cc(C(F)(F)F)ccc4F)cc3)c12 | cell-free assay, inhibitor | 20 µM | remaining signal | 0% |
| CC(C)(O)[C@H]1CC[C@H](Nc2ccc3ncc(-c4cccc(C(F)(F)F)c4)n3n2)CC1 | enzyme activity, inhibitor | 1 µM | remaining activity | 66.5% |
| COc1cc(Cl)c(C(=O)N[C@@H](CN[C@H]2CC[C@@H](N)CC2)Cc2ccc(C#N)cc2)cc1-c1ccc(CN[C@H](C)c2ccc(C)cc2)o1 | enzyme activity, inhibitor | 1 µM | remaining activity | 102% |
